Test results: ChEMBL document CHEMBL1772984, “Inhibitor selectivity of a new class of oseltamivir analogs against viral neuraminidase over human neuraminidase enzymes” (Bioorg Med Chem, 2011)
Calls of active or inactive are those of the source. The rule behind the calls is not given here.

Experiments:
Sialidase-4 = target: T1, Sialidase-4 (Homo sapiens, UniProt Q8WWR8); assay: (§1) Inhibition of human NEU4 using 4MU-NA as substrate after 1 hr by fluorescence assay
T1 sequence (Q8WWR8 whole entry): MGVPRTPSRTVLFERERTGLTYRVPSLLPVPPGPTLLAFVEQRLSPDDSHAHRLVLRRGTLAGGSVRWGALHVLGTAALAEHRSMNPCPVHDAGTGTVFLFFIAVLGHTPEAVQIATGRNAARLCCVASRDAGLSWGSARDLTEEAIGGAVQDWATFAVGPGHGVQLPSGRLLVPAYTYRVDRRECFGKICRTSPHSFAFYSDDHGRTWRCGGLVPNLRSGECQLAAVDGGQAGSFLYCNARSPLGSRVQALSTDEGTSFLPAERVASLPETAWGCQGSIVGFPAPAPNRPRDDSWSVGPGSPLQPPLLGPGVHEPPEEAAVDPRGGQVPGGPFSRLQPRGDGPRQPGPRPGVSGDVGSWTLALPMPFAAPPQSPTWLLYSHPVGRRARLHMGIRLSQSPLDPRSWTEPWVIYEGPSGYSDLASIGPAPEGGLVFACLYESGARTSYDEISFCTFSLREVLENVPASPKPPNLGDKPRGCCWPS
Method in brief: (§2)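 Recombinant human NEU4 was used as a GST fusion, expressed in E. coli BL21(DE3) pLysS and glutathione-agarose purified. Enzyme (0.1 mg/mL before mixing) was preincubated 30 min at 37 °C with inhibitor (eight serial-dilution concentrations, five replicates). 4MU-NA was added from a 1 mM stock in 0.1 M sodium acetate pH 4.5 for 1 h.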

Sialidase-3 = target: T2, Sialidase-3 (Homo sapiens, UniProt Q9UQ49); assay: (§3) Inhibition of human NEU3 using 4MU-NA as substrate after 1 hr by fluorescence assay
T2 sequence (Q9UQ49 whole entry): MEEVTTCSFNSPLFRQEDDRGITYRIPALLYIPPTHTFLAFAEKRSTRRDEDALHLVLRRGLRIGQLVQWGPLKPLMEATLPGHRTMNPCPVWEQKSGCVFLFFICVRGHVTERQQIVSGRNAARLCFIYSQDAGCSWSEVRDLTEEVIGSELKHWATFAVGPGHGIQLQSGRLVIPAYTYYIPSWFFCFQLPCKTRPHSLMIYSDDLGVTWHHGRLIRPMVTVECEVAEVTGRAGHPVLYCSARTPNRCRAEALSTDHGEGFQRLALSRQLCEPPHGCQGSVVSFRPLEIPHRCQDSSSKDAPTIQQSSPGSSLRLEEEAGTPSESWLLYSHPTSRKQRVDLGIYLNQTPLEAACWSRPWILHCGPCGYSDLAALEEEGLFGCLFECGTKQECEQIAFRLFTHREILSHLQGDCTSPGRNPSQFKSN
Method in brief: (§4)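 Recombinant human NEU3 was used as an N-terminal MBP fusion, expressed in E. coli. Enzyme (0.1 mg/mL before mixing) was preincubated with inhibitor (eight serial-dilution concentrations, five replicates) for 30 min at 37 °C. 4MU-NA was then added from a 1 mM stock in 0.1 M sodium acetate pH 5.0 and incubated 1 h.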

[1] = target: T3, Sialidase-4 (Homo sapiens) (UniProt Q8WWR8); assay: as §1; method in brief: as §2
T3 sequence (whole entry): T1 sequence (Q8WWR8 whole entry)

[2] = target: T4, Sialidase-3 (Homo sapiens) (UniProt Q9UQ49); assay: as §3; method in brief: as §4
T4 sequence (whole entry): T2 sequence (Q9UQ49 whole entry)

[3] = Inhibition of viral Neuraminidase

| IC50 (Sialidase-4) [µM] | IC50 (Sialidase-3) [µM] | inhibition [1] | inhibition [2] | Ki [3] [µM] | Compound |
| --- | --- | --- | --- | --- | --- |
| 800 | 350 |  |  |  | CCC(CC)O[C@@H]1CC(C(=O)O)=C[C@H](n2cc([C@]3(O)CC[C@H]4[C@@H]5CCc6cc(O)ccc6[C@H]5CC[C@@]43C)nn2)[C@H]1NC(C)=O |
|  | 30 |  |  |  | CC(=O)N[C@H]1[C@H]([C@H](O)[C@H](O)CO)OC(C(=O)O)=C[C@@H]1O [NEU5AC2EN] |
| > 1000 | > 1000 | inactive | inactive |  | CCC(CC)O[C@@H]1CC(C(=O)O)=C[C@H](n2cc(C(C)(C)O)nn2)[C@H]1NC(C)=O |
|  |  |  |  | 0.072 | CCC(CC)O[C@@H]1CC(C(=O)O)=C[C@H](n2cc(C(O)CC)nn2)[C@H]1NC(C)=O (some centres undefined) |

Second part, the compound before the results:

| Compound | IC50 (Sialidase-4) [µM] | IC50 (Sialidase-3) [µM] | inhibition [1] | inhibition [2] | Ki [3] [µM] |
| --- | --- | --- | --- | --- | --- |
| CCC(CC)O[C@@H]1CC(C(=O)O)=C[C@H](N)[C@H]1NC(C)=O | > 1000 | > 1000 |  |  |  |
| CCC(CC)O[C@@H]1CC(C(=O)O)=C[C@H](n2cc(CCc3ccccc3)nn2)[C@H]1NC(C)=O |  |  | inactive | inactive |  |
| CCC(CC)O[C@@H]1CC(C(=O)O)C=C(n2cc(C(C)(C)O)nn2)[C@H]1NC(C)=O (some centres undefined) | > 1000 |  | inactive |  |  |
